Published values collected from several papers.
Compare with care: the assays were run in different laboratories.
EIF2AK4: eIF-2-alpha kinase GCN2 (EIF2AK4, Homo sapiens, UniProt Q9P2K8)
EIF2AK4 S808G: eIF-2-alpha kinase GCN2 (EIF2AK4, Homo sapiens, UniProt Q9P2K8, S808G)
EIF2AK4 S808G C-terminal kinase domain: eIF-2-alpha kinase GCN2, C-terminal kinase domain (EIF2AK4, Homo sapiens, UniProt Q9P2K8, S808G)

`Cc1cnc(NC2CCOCC2)nc1-n1cnc(C(=O)NC(CN)c2cc(F)cc(Cl)c2)c1` (stereo not shown) gave a remaining activity of 82% (EIF2AK4; enzyme activity, inhibitor, radiometric; 1 µM).
For `Cc1ccc(C(=O)Nc2ccc(CN3CCN(C)CC3)c(C(F)(F)F)c2)cc1C#Cc1cnc2cccnn12`, the remaining activity was 85% (EIF2AK4 S808G; enzyme activity, inhibitor; 23.5 nM).
For `COc1ccc2cc(OCC3(C(=O)O)CN(C(=O)c4ccc(F)cc4)C3)ccc2c1`, the remaining binding was 100% (EIF2AK4 S808G C-terminal kinase domain; cell-free assay, competition with immobilised ligand; 1 µM).
`Cc1ccc(NC(=O)c2ccc(C)c(C(F)(F)F)c2)cc1C#Cc1nn(C2CCC(O)CC2)c2ncnc(N)c12` (stereo not shown) has a remaining signal of 50% (EIF2AK4; cell-free assay; 10 µM).
With `CC(=O)Nc1c(C(C)=O)c(=O)n(C)c2nc(-c3ccc(Cl)cc3Cl)c(-c3ccc(Cl)cc3)cc12` the remaining binding was 48% (EIF2AK4 S808G; binding, competition with immobilised ligand; 1 µM).
For `Nc1ncnc2occ(-c3ccc(NC(=O)Nc4cc(C(F)(F)F)ccc4F)cc3)c12`, the remaining signal was 3.6% (EIF2AK4 S808G C-terminal kinase domain; cell-free assay, inhibitor; 20 µM).
The activity vs control of `Cc1cc(NC(=O)c2cccc3cc(-c4cccc5[nH]nc(N)c45)ccc23)ccc1F` is reported as 92% (EIF2AK4; enzyme activity, inhibitor; 0.1 µM).
The inhibition of `CNc1cc(Oc2cc(C(=O)Nc3cc(N4CCN(C)CC4)cc(C(F)(F)F)c3)ccc2C)ncn1` is reported as 37% (EIF2AK4; target engagement in cells, inhibitor, chemoproteomics; Huh-7; 1 µM).
With `CN1CC(Oc2cnc(C#N)cc2-c2ccn3nc(NC(=O)C4CC4)cc3c2)C1` the inhibition was 15% (EIF2AK4; enzyme activity, inhibitor; 1 µM).
With `COc1cc(Cl)c(C(=O)N[C@@H](CN[C@H]2CC[C@@H](N)CC2)Cc2ccc(C#N)cc2)cc1-c1ccc(CN[C@H](C)c2ccc(C)cc2)o1` the remaining activity was 102% (EIF2AK4; enzyme activity, inhibitor; 1 µM).
